The values below come from ChEMBL document CHEMBL1154573, “New 7,20:14,20-diepoxy ent-kauranoids from Isodon xerophilus” (J Nat Prod, 2000).

The structures appear in SMILES notation. Values after ≈ are worked out from the molar mass of the structure shown.

One experiment has as its system K562. Description: Cytotoxicity against human K562 cells after 48 hrs by MTT assay. The following applies: K562, 48 h. Format: functional, cell-based. The procedure, abridged: (§1)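 MTT reduction assay. Cells in log-phase growth were seeded at 4 × 10⁴ cells/mL and exposed in four replicates to drug at 10⁻⁴–10⁻⁸ mol/L for 48 h at 37 °C in humidified 5% CO₂. MTT (5 mg/mL solution) was then added for a further 4 h. Formazan was dissolved in 10% SDS–5% isobutanol–HCl for 12 h at room temperature. OD was read at 570 and 630 nm, and IC50 was derived. Negative controls were saline or 1% or 0.1% DMSO.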
A word on the IC50: it is the midpoint of a concentration-inhibition curve. On to `C=C1C(=O)[C@@]23[C@@H]4O[C@H]5O[C@@]2(O)[C@@H](O)[C@@H]2C(C)(C)CCC[C@]52[C@@H]3CC[C@@H]14` [XEROPHILUSIN B], for which the IC50 amounted to 0.73 µg/mL (≈ 2.11 µM).
Regarding `O=C1c2c(O)ccc(O)c2C(=O)c2c(NCCNCCO)ccc(NCCNCCO)c21` [MITOXANTRONE], inhibition was half-maximal at 0.0334 µg/mL (≈ 0.0751 µM) (IC50).
`C=C1C(=O)[C@@]23[C@@H]4O[C@H]5O[C@@]2(O)[C@@H](O)[C@@H]2C(C)(C)CCC[C@]52[C@@H]3[C@@H](OC(C)=O)C[C@@H]14` [XEROPHILUSIN A] registered an IC50 of 2.22 µg/mL (≈ 5.49 µM).
Molecule `C=C1C(=O)[C@@]23[C@@H]4O[C@H]5O[C@@]2(O)[C@@H](O)[C@@H]2C(C)(C)CCC[C@]52[C@@H]3[C@@H](O)C[C@@H]14` [MACROCALIN B] gave an IC50 of 8.07 µg/mL (≈ 22.3 µM).

The next experiment has as its system HL-60. The experiment in a line: Cytotoxicity against human HL60 cells after 48 hrs by MTT assay. Format: functional, cell-based. The following applies: HL-60, 48 h. The method, boiled down: as §1
The molecule `C=C1C(=O)[C@@]23[C@@H]4O[C@H]5O[C@@]2(O)[C@@H](O)[C@@H]2C(C)(C)CCC[C@]52[C@@H]3CC[C@@H]14` [XEROPHILUSIN B] registered an IC50 of 0.29 µg/mL (≈ 0.837 µM).
`O=C1c2c(O)ccc(O)c2C(=O)c2c(NCCNCCO)ccc(NCCNCCO)c21` [MITOXANTRONE]: inhibition was half-maximal at 0.29 µg/mL (≈ 0.652 µM) (IC50).
On the same count and under the same terms, the value for `C=C1C(=O)[C@@]23[C@@H]4O[C@H]5O[C@@]2(O)[C@@H](O)[C@@H]2C(C)(C)CCC[C@]52[C@@H]3[C@@H](OC(C)=O)C[C@@H]14` [XEROPHILUSIN A] was 0.45 µg/mL (≈ 1.11 µM).
On the same count and under the same terms, the value for `C=C1C(=O)[C@@]23[C@@H]4O[C@H]5O[C@@]2(O)[C@@H](O)[C@@H]2C(C)(C)CCC[C@]52[C@@H]3[C@@H](O)C[C@@H]14` [MACROCALIN B] was 2.05 µg/mL (≈ 5.66 µM).

Test system in a further experiment: not listed separately
The experiment in a line: Cytotoxicity against human HCT cells after 48 hrs by MTT assay. It counts as functional, cell-based.
Settings: not given
The procedure, abridged:
as §1
In turn, `O=C1c2c(O)ccc(O)c2C(=O)c2c(NCCNCCO)ccc(NCCNCCO)c21` [MITOXANTRONE] gave a concentration for half-maximal inhibition (IC50) of 1.54 µg/mL (≈ 3.46 µM).

For another experiment, the system named is MKN-28. The experiment in a line: Cytotoxicity against human MKN28 cells after 48 hrs by MTT assay. It counts as functional, cell-based. The following applies: MKN-28, 48 h. The method, boiled down: as §1
On the technique in general: Tetrazolium assays rely on reduction of a dye to a coloured formazan, in cell work by metabolically active cells.
`C=C1C(=O)[C@@]23[C@@H]4O[C@H]5O[C@@]2(O)[C@@H](O)[C@@H]2C(C)(C)CCC[C@]52[C@@H]3CC[C@@H]14` [XEROPHILUSIN B] registered an IC50 of 0.17 µg/mL (≈ 0.491 µM).
In turn, `O=C1c2c(O)ccc(O)c2C(=O)c2c(NCCNCCO)ccc(NCCNCCO)c21` [MITOXANTRONE] registered an IC50 of 0.02 µg/mL (≈ 0.045 µM).
The same measure, in the same setting: to `C=C1C(=O)[C@@]23[C@@H]4O[C@H]5O[C@@]2(O)[C@@H](O)[C@@H]2C(C)(C)CCC[C@]52[C@@H]3[C@@H](OC(C)=O)C[C@@H]14` [XEROPHILUSIN A] belongs 0.12 µg/mL (≈ 0.297 µM); to `C=C1C(=O)[C@@]23[C@@H]4O[C@H]5O[C@@]2(O)[C@@H](O)[C@@H]2C(C)(C)CCC[C@]52[C@@H]3[C@@H](O)C[C@@H]14` [MACROCALIN B], 1.68 µg/mL (≈ 4.64 µM).
